Assay results as given in ChEMBL document CHEMBL1134346, “Labeling and evaluation of N-[11C]methylated quinoline-2-carboxamides as potential radioligands for visualization of peripheral benzodiazepine receptors” (J Med Chem, 2001).

species: Rattus norvegicus; test: Tissue (cortex) distribution in Albino male CD rats after 90 minutes expressed as percent of injected dose per gram of organ.; assay type: ADME, organism-based; conditions: in vivo, 1.5 h
Method in brief: (§1)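 Radioligand given in saline into tail vein of male albino CD rats (225-250 g); 100-200 µCi per animal, 1-2 Ci/µmol at injection depending on radioligand. Three rats per time point were decapitated under light ether anaesthesia. Blood, plasma, brain regions and washed organs were weighed and gamma-counted. Uptake is %I.D./g tissue, mean ± SD.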

I.D./g | Compound
0.05% | Cc1c(C(=O)N(C)Cc2ccccc2)nc2ccccc2c1-c1ccccc1

target: Translocator protein (Rattus norvegicus) (UniProt P16257); test: Tissue (adrenal gland) concentration of radioactivity at 30 min post-injection into Albino male CD rats after pretreatment with cold PK 11195.; assay type: functional, tissue-based; conditions: not given
Sequence (P16257 whole entry, looked up): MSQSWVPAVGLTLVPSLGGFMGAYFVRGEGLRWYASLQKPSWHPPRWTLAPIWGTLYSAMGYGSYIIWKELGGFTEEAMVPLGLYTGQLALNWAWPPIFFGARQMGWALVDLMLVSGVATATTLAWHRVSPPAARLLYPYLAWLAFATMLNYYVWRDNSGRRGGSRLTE
Method in brief: (§2)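 Separate groups of five rats received tail-vein PK 11195 (1.4-1.6 mg; 5 mg/kg) in 30 µL DMSO:EtOH 1:1, or vehicle alone, immediately before iv radioligand (90-170 µCi in saline, 0.9-1 Ci/µmol). Rats were decapitated at 30 min and tissues gamma-counted; values are %I.D./g.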

I.D./g | Compound
< 0.17% | Cc1c(C(=O)N(C)Cc2ccccc2)nc2ccccc2c1-c1ccccc1

species: Rattus norvegicus; test: Tissue (muscle) distribution in Albino male CD rats after 90 minutes expressed as percent of injected dose per gram of organ.; assay type: ADME, organism-based; conditions: in vivo, 1.5 h
Method in brief: (§3)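 Male albino CD rats (225-250 g) received the 11C-labelled radioligand in saline by tail-vein injection. Three rats per time point were decapitated under light ether anaesthesia at 5, 15, 30, 60 or 90 min. Blood was collected heparinized and plasma separated by centrifugation. The pituitary was dissected from the brain. Lung, liver (three-lobe pieces) and right deltoid muscle were sampled, washed in cold saline, gamma-counted and weighed. Results are %I.D./g.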

I.D./g | Compound
0.21% | Cc1c(C(=O)N(C)Cc2ccccc2)nc2ccccc2c1-c1ccccc1

target: Translocator protein (Rattus norvegicus) (UniProt P16257); test: Tissue (pituitary) concentration of radioactivity at 30 min post-injection into Albino male CD rats after pretreatment with cold PK 11195.; assay type: functional, tissue-based; conditions: Pituitary gland
Method in brief: (§4)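 Blocking study in male albino CD rats, five per group. Immediately before the 11C radioligand (in saline, i.v. tail vein), rats received 30 µL tail-vein PK 11195 (5 mg/kg; 1.4-1.6 mg) in DMSO:EtOH 1:1, or vehicle. Rats were decapitated at 30 min. Tissues were dissected, washed, gamma-counted and weighed as in the biodistribution study. Results are %I.D./g.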

I.D./g | Compound
> 0.09% | Cc1c(C(=O)N(C)Cc2ccccc2)nc2ccccc2c1-c1ccccc1

species: Rattus norvegicus; test: Tissue (pituitary) distribution in Albino male CD rats after 15 minutes expressed as percent of injected dose per gram of organ.; assay type: ADME, organism-based, Pituitary gland; conditions: in vivo, 0.25 h; method in brief: as §3

I.D./g | Compound
0.49% | Cc1c(C(=O)N(C)Cc2ccccc2)nc2ccccc2c1-c1ccccc1

species: Rattus norvegicus; test: Tissue (pituitary) distribution in Albino male CD rats after 90 minutes expressed as percent of injected dose per gram of organ.; assay type: ADME, organism-based, Pituitary gland; conditions: in vivo, 1.5 h; method in brief: as §3

I.D./g | Compound
0.15% | Cc1c(C(=O)N(C)Cc2ccccc2)nc2ccccc2c1-c1ccccc1

species: Rattus norvegicus; test: Tissue (plasma) distribution in Albino male CD rats after 15 minutes expressed as percent of injected dose per gram of organ.; assay type: ADME, organism-based; conditions: in vivo, 0.25 h; method in brief: as §3

I.D./g | Compound
0.09% | Cc1c(C(=O)N(C)Cc2ccccc2)nc2ccccc2c1-c1ccccc1

species: Rattus norvegicus; test: Tissue (plasma) distribution in Albino male CD rats after 5 minutes expressed as percent of injected dose per gram of organ.; assay type: ADME, organism-based; conditions: in vivo; method in brief: as §3

I.D./g | Compound
0.16% | Cc1c(C(=O)N(C)Cc2ccccc2)nc2ccccc2c1-c1ccccc1

species: Rattus norvegicus; test: Tissue (plasma) distribution in Albino male CD rats after 90 minutes expressed as percent of injected dose per gram of organ.; assay type: ADME, organism-based; conditions: in vivo, 1.5 h; method in brief: as §3

I.D./g | Compound
0.05% | Cc1c(C(=O)N(C)Cc2ccccc2)nc2ccccc2c1-c1ccccc1

target: Translocator protein (Rattus norvegicus) (UniProt P16257); test: Tissue (spleen) concentration of radioactivity at 30 min post-injection into Albino male CD rats after pretreatment with cold PK 11195.; assay type: functional, tissue-based; conditions: not given; method in brief: as §4

I.D./g | Compound
< 0.02% | Cc1c(C(=O)N(C)Cc2ccccc2)nc2ccccc2c1-c1ccccc1

species: Rattus norvegicus; test: Tissue (heart) distribution in Albino male CD rats after 30 minutes expressed as percent of injected dose per gram of organ.; assay type: ADME, organism-based; conditions: in vivo, 0.5 h; method in brief: as §1

I.D./g | Compound
2.58% | Cc1c(C(=O)N(C)Cc2ccccc2)nc2ccccc2c1-c1ccccc1

species: Rattus norvegicus; test: Tissue (heart) distribution in Albino male CD rats after 5 minutes expressed as percent of injected dose per gram of organ.; assay type: ADME, organism-based; conditions: in vivo; method in brief: as §1

I.D./g | Compound
1.79% | Cc1c(C(=O)N(C)Cc2ccccc2)nc2ccccc2c1-c1ccccc1

species: Rattus norvegicus; test: Tissue (heart) distribution in Albino male CD rats after 60 minutes expressed as percent of injected dose per gram of organ.; assay type: ADME, organism-based; conditions: in vivo, 1 h; method in brief: as §1

I.D./g | Compound
2.09% | Cc1c(C(=O)N(C)Cc2ccccc2)nc2ccccc2c1-c1ccccc1

species: Rattus norvegicus; test: Tissue (intestine) distribution in Albino male CD rats after 30 minutes expressed as percent of injected dose per gram of organ.; assay type: ADME, organism-based; conditions: in vivo, 0.5 h; method in brief: as §1

I.D./g | Compound
0.55% | Cc1c(C(=O)N(C)Cc2ccccc2)nc2ccccc2c1-c1ccccc1

species: Rattus norvegicus; test: Tissue (intestine) distribution in Albino male CD rats after 5 minutes expressed as percent of injected dose per gram of organ.; assay type: ADME, organism-based; conditions: in vivo; method in brief: as §1

I.D./g | Compound
0.3% | Cc1c(C(=O)N(C)Cc2ccccc2)nc2ccccc2c1-c1ccccc1

species: Rattus norvegicus; test: Tissue (kidney) concentration of radioactivity at 30 min post-injection into Albino male CD rats with vehicle.; assay type: ADME, organism-based; conditions: in vivo, 0.5 h; method in brief: as §2

I.D./g | Compound
0.19% | Cc1c(C(=O)N(C)Cc2ccccc2)nc2ccccc2c1-c1ccccc1

species: Rattus norvegicus; test: Tissue (blood) distribution in Albino male CD rats after 90 minutes expressed as percent of injected dose per gram of organ.; assay type: ADME, organism-based; conditions: in vivo, 1.5 h; method in brief: as §1

I.D./g | Compound
0.04% | Cc1c(C(=O)N(C)Cc2ccccc2)nc2ccccc2c1-c1ccccc1

species: Rattus norvegicus; test: Tissue (cerebellum) distribution in Albino male CD rats after 30 minutes expressed as percent of injected dose per gram of organ.; assay type: ADME, organism-based; conditions: in vivo, 0.5 h; method in brief: as §1

I.D./g | Compound
0.12% | Cc1c(C(=O)N(C)Cc2ccccc2)nc2ccccc2c1-c1ccccc1

species: Rattus norvegicus; test: Tissue (cerebellum) distribution in Albino male CD rats after 60 minutes expressed as percent of injected dose per gram of organ.; assay type: ADME, organism-based; conditions: in vivo, 1 h; method in brief: as §1

I.D./g | Compound
0.08% | Cc1c(C(=O)N(C)Cc2ccccc2)nc2ccccc2c1-c1ccccc1

species: Rattus norvegicus; test: Tissue (intestine) distribution in Albino male CD rats after 15 minutes expressed as percent of injected dose per gram of organ.; assay type: ADME, organism-based; conditions: in vivo, 0.25 h; method in brief: as §1

I.D./g | Compound
0.78% | Cc1c(C(=O)N(C)Cc2ccccc2)nc2ccccc2c1-c1ccccc1
